≈ marks a conversion by molar mass, not a printed value. Calls of active or inactive are those of the source. The calls are words filed in the database; no cut-off is given here.
Tests used:
[1] = molecular target: AMP-activated protein kinase (AMPK) alpha-1/beta-1/gamma-1 (Homo sapiens) (UniProt P54619+Q9Y478+Q13131); experiment: Activation of human recombinant AMPK alpha1beta1gamma1 by FRET assay; assay type: protein-complex assay
In short: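 Activation of the α1β1γ1 heterotrimer, reported as pEC200 = −log(concentration giving a 2-fold increase in AMPK activity). Values are means of at least 2 independent experiments.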

[2] = Oral bioavailability in mouse at 5 mg/kg; assay type: ADME, organism-based; details: in vivo
In short: (§1)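 Mouse pharmacokinetics. Oral dosing at 5 or 30 mg/kg as a suspension in HPMC K100 0.5%/Tween 80 0.1% in pH 7 buffer. AUC is measured in blood. Bioavailability is taken against an iv dose of 1 mg/kg.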

[3] = Clearance in mouse at 1 mg/kg, iv; assay type: ADME, organism-based; parameters: dose 1 mg/kg, route intravenous; details: in vivo
In short: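 Mouse iv pharmacokinetics. 1 mg/kg given as a solution in DMSO/hydroxypropyl-β-cyclodextrin 20% in pH 7 buffer (5:95). Blood clearance is determined.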

[4] = AUC in mouse at 5 mg/kg, po; assay type: ADME, organism-based, Plasma; parameters: dose 5 mg/kg, route oral; details: blood; in short: as §1
[5] = Plasma protein binding in mouse; assay type: ADME, cell-free; details: read-out: PPB (converted)
[6] = Solubility of the compound; assay type: physicochemical
In short: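 Solubility is the soluble fraction of the oral formulation (HPMC K100 0.5%/Tween 80 0.1% in pH 7 buffer) made by ball milling from solid powder. The maximum is […].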

[7] = Permeability of the compound by PAMPA; assay type: ADME; details: read-out: permeability
In short: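 Passive permeability is measured by parallel artificial membrane permeability assay (PAMPA).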

[8] = Dissociation constant, pKa of the compound; assay type: physicochemical
[9] = system: Blood; experiment: Ratio of AUC in mouse blood in presence of P-gp inhibitor GF120918 to AUC in mouse blood at 30 mg/kg, po; assay type: ADME, organism-based; parameters: dose 30 mg/kg, route oral; details: in vivo
In short: (§2)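 Mice are dosed orally (5 or 30 mg/kg) as a suspension in HPMC K100 0.5%/Tween 80 0.1% in pH 7 buffer, alone or co-administered with the P-gp inhibitor GF120918 at 30 mg/kg. Mean blood AUC with the inhibitor is compared with AUC without it.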

[10] = system: Mus musculus; experiment: Antidiabetic activity in ob/ob mouse assessed as reduction in blood glucose level at 10 mg/kg, po bid for 5 days measured 12 hrs after last dose relative to control; assay type: functional; parameters: scale not given: the % may be the effect or the level left
In short: (§3)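 ob/ob mice are gavaged bid for 5 days at 10 or 30 mg/kg without P-gp inhibitor. Blood glucose is measured 12 h after the last gavage and compared with control.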

[11] = system: Mus musculus; experiment: Antidiabetic activity in ob/ob mouse assessed as reduction in blood glucose level at 30 mg/kg, po bid for 5 days measured 12 hrs after last dose relative to control; assay type: functional; parameters: scale not given: the % may be the effect or the level left; in short: as §3
[12] = molecular target: AMPK alpha2/beta2/gamma1 (Homo sapiens) (UniProt P54646+O43741+P54619); experiment: Activation of human recombinant AMPK alpha2beta2gamma1; assay type: protein-complex assay
[13] = Oral bioavailability in mouse at 30 mg/kg; assay type: ADME, organism-based; details: in vivo; in short: as §1
[14] = AUC in mouse at 30 mg/kg, po; assay type: ADME, organism-based, Plasma; parameters: dose 30 mg/kg, route oral; details: blood; in short: as §1
[15] = system: Blood; experiment: Ratio of AUC in mouse blood in presence of P-gp inhibitor GF120918 to AUC in mouse blood at 5 mg/kg, po; assay type: ADME, organism-based; parameters: dose 5 mg/kg, route oral; details: in vivo; in short: as §2
[16] = system: Mus musculus; experiment: Antidiabetic activity in ob/ob mouse assessed as reduction in blood glucose level at 100 mg/kg, po bid for 5 days in presence of P-gp inhibitor GF120918 relative to control; assay type: functional; parameters: scale not given: the % may be the effect or the level left
In short: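 ob/ob mice receive chronic oral treatment at 100 mg/kg co-administered with the P-gp inhibitor. The blood glucose reduction is assessed against control.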

[17] = molecular target: AMPK alpha2/beta2/gamma3 (Homo sapiens) (UniProt P54646+O43741+Q9UGI9); experiment: Activation of human recombinant AMPK alpha2beta2gamma3; assay type: protein-complex assay
[18] = molecular target: AMPK alpha1/beta2/gamma1 (Homo sapiens) (UniProt O43741+P54619+Q13131); experiment: Activation of human recombinant AMPK alpha1beta2gamma1; assay type: protein-complex assay
[19] = molecular target: AMPK alpha2/beta1/gamma1 (Homo sapiens) (UniProt P54646+P54619+Q9Y478); experiment: Activation of human recombinant AMPK alpha2beta1gamma1; assay type: protein-complex assay
[20] = molecular target: AMPK alpha1/beta1/gamma3 (Homo sapiens) (UniProt Q9Y478+Q13131+Q9UGI9); experiment: Activation of human recombinant AMPK alpha1beta1gamma3; assay type: protein-complex assay
[21] = molecular target: AMPK alpha1/beta1/gamma2 (Homo sapiens) (UniProt Q9UGJ0+Q9Y478+Q13131); experiment: Activation of human recombinant AMPK alpha1beta1gamma2; assay type: protein-complex assay
Chain of AMPK alpha1/beta1/gamma2 (Homo sapiens) (Q13131 whole entry partner): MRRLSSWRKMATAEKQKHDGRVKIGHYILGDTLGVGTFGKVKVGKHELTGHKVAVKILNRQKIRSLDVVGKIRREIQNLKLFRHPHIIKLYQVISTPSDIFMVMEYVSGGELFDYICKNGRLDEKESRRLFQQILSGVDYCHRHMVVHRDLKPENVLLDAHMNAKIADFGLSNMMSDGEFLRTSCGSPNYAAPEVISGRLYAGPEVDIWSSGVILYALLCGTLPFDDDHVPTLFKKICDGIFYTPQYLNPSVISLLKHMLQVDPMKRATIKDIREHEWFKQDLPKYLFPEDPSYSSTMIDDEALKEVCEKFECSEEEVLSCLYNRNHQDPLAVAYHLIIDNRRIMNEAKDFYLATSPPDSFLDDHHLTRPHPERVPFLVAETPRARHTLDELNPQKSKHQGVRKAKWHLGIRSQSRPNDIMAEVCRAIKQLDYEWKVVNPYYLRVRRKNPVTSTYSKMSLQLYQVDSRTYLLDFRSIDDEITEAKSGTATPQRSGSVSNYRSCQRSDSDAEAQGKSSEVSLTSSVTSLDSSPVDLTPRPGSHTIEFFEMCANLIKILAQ
Chain of AMPK alpha1/beta1/gamma2 (Homo sapiens) (Q9UGJ0 whole entry): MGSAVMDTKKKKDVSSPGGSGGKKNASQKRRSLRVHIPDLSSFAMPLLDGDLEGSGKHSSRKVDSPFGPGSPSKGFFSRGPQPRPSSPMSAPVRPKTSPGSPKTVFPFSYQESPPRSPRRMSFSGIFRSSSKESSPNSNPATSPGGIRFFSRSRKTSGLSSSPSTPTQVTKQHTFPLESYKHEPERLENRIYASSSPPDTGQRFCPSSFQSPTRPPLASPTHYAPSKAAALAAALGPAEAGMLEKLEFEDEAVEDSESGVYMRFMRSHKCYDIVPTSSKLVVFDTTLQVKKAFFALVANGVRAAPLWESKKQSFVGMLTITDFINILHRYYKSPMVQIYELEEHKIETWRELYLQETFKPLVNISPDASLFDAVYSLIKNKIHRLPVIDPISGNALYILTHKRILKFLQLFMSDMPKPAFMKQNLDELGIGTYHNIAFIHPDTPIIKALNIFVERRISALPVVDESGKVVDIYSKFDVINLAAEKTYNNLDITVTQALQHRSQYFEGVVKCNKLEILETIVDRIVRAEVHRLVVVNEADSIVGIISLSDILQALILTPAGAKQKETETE
Chain of AMPK alpha1/beta1/gamma2 (Homo sapiens) (Q9Y478 2-270 partner limits assumed): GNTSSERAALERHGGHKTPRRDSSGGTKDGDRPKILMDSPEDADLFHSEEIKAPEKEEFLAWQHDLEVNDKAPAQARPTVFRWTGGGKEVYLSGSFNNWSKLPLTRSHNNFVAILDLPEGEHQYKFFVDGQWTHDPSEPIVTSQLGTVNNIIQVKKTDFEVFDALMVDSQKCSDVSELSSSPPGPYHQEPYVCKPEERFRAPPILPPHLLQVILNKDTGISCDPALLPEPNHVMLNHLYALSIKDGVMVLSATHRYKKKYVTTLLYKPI

Chain of AMP-activated protein kinase (AMPK) alpha-1/beta-1/gamma-1 (Homo sapiens) (P54619 whole entry): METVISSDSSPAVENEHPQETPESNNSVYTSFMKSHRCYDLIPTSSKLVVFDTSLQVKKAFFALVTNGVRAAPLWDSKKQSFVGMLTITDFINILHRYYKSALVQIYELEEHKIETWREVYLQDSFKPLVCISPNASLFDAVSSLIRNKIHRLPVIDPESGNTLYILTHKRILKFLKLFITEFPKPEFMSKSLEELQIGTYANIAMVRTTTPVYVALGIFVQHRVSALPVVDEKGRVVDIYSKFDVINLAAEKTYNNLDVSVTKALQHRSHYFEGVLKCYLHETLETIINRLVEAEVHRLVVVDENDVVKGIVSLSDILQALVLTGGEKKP
Chain of AMP-activated protein kinase (AMPK) alpha-1/beta-1/gamma-1 (Homo sapiens) (Q13131 whole entry partner): as the sequence (Q13131 whole entry partner) above
Chain of AMP-activated protein kinase (AMPK) alpha-1/beta-1/gamma-1 (Homo sapiens) (Q9Y478 2-270 partner limits assumed): as the sequence (Q9Y478 2-270 partner limits assumed) above
Chain of AMPK alpha2/beta2/gamma1 (Homo sapiens) (O43741 whole entry, looked up): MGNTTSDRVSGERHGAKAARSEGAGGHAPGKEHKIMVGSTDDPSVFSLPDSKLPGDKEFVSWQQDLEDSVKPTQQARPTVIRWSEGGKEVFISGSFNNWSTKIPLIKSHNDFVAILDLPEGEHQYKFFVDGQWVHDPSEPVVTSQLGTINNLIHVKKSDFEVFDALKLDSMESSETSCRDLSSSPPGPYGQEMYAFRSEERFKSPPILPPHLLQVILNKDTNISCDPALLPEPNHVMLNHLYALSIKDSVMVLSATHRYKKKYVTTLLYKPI
Chain of AMPK alpha2/beta2/gamma1 (Homo sapiens) (P54619 whole entry, looked up): as the sequence (P54619 whole entry) above
Chain of AMPK alpha2/beta2/gamma1 (Homo sapiens) (P54646 whole entry, looked up): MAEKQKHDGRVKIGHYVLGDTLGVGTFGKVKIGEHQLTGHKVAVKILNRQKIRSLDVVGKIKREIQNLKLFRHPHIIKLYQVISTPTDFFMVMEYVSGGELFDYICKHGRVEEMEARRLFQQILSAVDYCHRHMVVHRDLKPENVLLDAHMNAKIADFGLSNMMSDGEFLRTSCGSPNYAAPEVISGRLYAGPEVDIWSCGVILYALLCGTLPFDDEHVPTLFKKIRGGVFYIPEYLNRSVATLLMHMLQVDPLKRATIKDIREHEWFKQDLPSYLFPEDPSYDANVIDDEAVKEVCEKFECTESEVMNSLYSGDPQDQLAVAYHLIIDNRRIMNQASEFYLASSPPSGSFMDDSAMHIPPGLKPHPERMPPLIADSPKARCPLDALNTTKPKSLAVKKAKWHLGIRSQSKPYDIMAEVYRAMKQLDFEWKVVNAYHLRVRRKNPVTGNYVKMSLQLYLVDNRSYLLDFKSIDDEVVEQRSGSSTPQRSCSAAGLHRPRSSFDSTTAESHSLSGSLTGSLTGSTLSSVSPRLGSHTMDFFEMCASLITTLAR
Chain of AMPK alpha1/beta2/gamma1 (Homo sapiens) (O43741 whole entry, looked up): as the sequence (O43741 whole entry, looked up) above
Chain of AMPK alpha1/beta2/gamma1 (Homo sapiens) (P54619 whole entry, looked up): as the sequence (P54619 whole entry) above
Chain of AMPK alpha1/beta2/gamma1 (Homo sapiens) (Q13131 whole entry, looked up): as the sequence (Q13131 whole entry partner) above
Chain of AMPK alpha2/beta2/gamma3 (Homo sapiens) (O43741 whole entry, looked up): as the sequence (O43741 whole entry, looked up) above
Chain of AMPK alpha2/beta2/gamma3 (Homo sapiens) (P54646 whole entry, looked up): as the sequence (P54646 whole entry, looked up) above
Chain of AMPK alpha2/beta2/gamma3 (Homo sapiens) (Q9UGI9 whole entry, looked up): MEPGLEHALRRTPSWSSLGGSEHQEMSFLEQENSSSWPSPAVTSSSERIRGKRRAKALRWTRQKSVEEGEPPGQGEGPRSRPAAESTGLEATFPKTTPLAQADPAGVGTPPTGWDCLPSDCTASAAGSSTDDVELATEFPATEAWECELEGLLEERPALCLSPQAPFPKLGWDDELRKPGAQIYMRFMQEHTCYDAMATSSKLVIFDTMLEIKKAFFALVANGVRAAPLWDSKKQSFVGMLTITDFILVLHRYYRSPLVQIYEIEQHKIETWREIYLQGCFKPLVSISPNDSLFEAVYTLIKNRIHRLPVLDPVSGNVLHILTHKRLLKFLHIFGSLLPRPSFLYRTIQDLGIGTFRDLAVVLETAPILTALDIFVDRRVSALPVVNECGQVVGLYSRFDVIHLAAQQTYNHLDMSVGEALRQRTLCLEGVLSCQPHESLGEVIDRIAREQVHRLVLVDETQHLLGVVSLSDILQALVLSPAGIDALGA
Chain of AMPK alpha2/beta1/gamma1 (Homo sapiens) (P54619 whole entry partner): as the sequence (P54619 whole entry) above
Chain of AMPK alpha2/beta1/gamma1 (Homo sapiens) (P54646 whole entry): as the sequence (P54646 whole entry, looked up) above
Chain of AMPK alpha2/beta1/gamma1 (Homo sapiens) (Q9Y478 2-270 partner limits assumed): as the sequence (Q9Y478 2-270 partner limits assumed) above
Chain of AMPK alpha1/beta1/gamma3 (Homo sapiens) (Q13131 whole entry partner): as the sequence (Q13131 whole entry partner) above
Chain of AMPK alpha1/beta1/gamma3 (Homo sapiens) (Q9UGI9 whole entry partner): as the sequence (Q9UGI9 whole entry, looked up) above
Chain of AMPK alpha1/beta1/gamma3 (Homo sapiens) (Q9Y478 2-270 limits assumed): as the sequence (Q9Y478 2-270 partner limits assumed) above

Row | Structure (SMILES) | pEC200 [1] | bioavailability [2] [%] | clearance [3] [L/h/kg] | AUC [4] [µg·h/mL] | fraction unbound [5] | solubility [6] [mg/mL] | Papp [7] [nm/s] | further results
1 | COc1cccc(-c2ccc(-n3ccc4[nH]c(=O)c(C#N)c(O)c43)cc2)c1 | 5.3 |  |  |  |  |  |  | 
2 | COc1ccccc1-c1ccc(-n2ccc3[nH]c(=O)c(C#N)c(O)c32)cc1 | 5.5 |  |  |  |  |  |  | 
3 | N#Cc1c(O)c2c(-c3ccc(-c4ccccc4O)cc3)csc2[nH]c1=O | 8.5 | 2 | 1.44 | 0.08 | 0.013 | 0.5 (≈ 1390 µM) | < 3 | 
4 | CCc1ccc(-n2c(Cl)cc3[nH]c(=O)c(-c4ccccc4)c(O)c32)cc1 | 6.3 | 50 | 0.72 | 3.41 | 0.002 | 0.02 (≈ 54.8 µM) | 150 | pKa [8]: 6
5 | COc1cccc(-c2ccc(-n3c(Cl)cc4[nH]c(=O)c(-c5ccccc5)c(O)c43)cc2)c1O | 7.6 | 15 | 0.018 | 41.3 | < 0.001 | 0.025 (≈ 54.5 µM) | 110 | Ratio AUC [9]: 2; Activity [10]: 13%; Activity [11]: 17%; Activity [12]: Active
6 | COc1cccc(-c2ccc(-n3ccc4[nH]c(=O)c(C#N)c(O)c43)cc2)c1O | 8 | < 1 | 0.144 | 0.07 | 0.007 | 0.5 (≈ 1340 µM) | < 0.4 | 
7 | N#Cc1c(O)c2c(ccn2-c2ccc(-c3ccccc3O)cc2)[nH]c1=O | 7.8 |  | 2.04 |  |  |  |  | bioavailability [13]: 10%; AUC [14]: 1.49 µg·h/mL
8 | COc1cccc(-c2ccc(-n3c(Cl)cc4[nH]c(=O)c(C#N)c(O)c43)cc2)c1O | 9.2 | 3 | 0.18 | 0.892 | < 0.001 | 0.0425 (≈ 104 µM) | < 3 | Ratio AUC [15]: 10; Activity [16]: 18%; pEC200 [17]: 7.3; pEC200 [12]: 7.3; Activity [18]: Active; Activity [19]: Active; Activity [20]: Active; Activity [21]: Active
9 | COc1ccc(-c2ccc(-n3ccc4[nH]c(=O)c(C#N)c(O)c43)cc2)cc1 | 6.8 |  |  |  |  | 0.059 (≈ 165 µM) | < 0.8 | 
10 | COc1cccc(-c2ccc(-n3c(Cl)cc4[nH]c(=O)c(-c5cccc(C(=O)O)c5)c(O)c43)cc2)c1O | 8.7 | 0.5 | 0.06 | 0.403 | < 0.001 | 0.325 (≈ 646 µM) | < 0.6 | 
11 | Cc1ccc(-c2ccc(-n3c(Cl)cc4[nH]c(=O)c(C#N)c(O)c43)cc2)cc1 | 7.5 | 14 | 0.042 | 17 | < 0.001 | 0.129 (≈ 343 µM) | 4.8 | pEC200 [17]: 5.5; pEC200 [12]: 5.5; pEC200 [18]: < 4.5
12 | N#Cc1c(O)c2c(cc(Cl)n2-c2ccc(-c3ccsc3)cc2)[nH]c1=O | 8.1 | 21 | 0.054 | 19.5 | < 0.001 | 0.186 (≈ 506 µM) | < 0.7 | Activity [16]: 17%; Activity [12]: Active; pKa [8]: < 2

— ChEMBL document CHEMBL2406937, “Discovery of Pyridones As Oral AMPK Direct Activators” (ACS Med Chem Lett, 2013)
